Rev-erbA mod: Rev-erb alpha (human) modulation; 0.79% of 370,000 active; activity, % at 10 µM; P20393; Rev-erbα–FITC-DNA binding, fluorescence polarization, 90 min;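 active = activity above about 14%, limit read from the data; passing the limit was not always enough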;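 also: 0% = DMSO wells with 35 nM protein and 100% = DMSO wells with 750 nM protein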
Target sequence (P20393 whole entry, looked up): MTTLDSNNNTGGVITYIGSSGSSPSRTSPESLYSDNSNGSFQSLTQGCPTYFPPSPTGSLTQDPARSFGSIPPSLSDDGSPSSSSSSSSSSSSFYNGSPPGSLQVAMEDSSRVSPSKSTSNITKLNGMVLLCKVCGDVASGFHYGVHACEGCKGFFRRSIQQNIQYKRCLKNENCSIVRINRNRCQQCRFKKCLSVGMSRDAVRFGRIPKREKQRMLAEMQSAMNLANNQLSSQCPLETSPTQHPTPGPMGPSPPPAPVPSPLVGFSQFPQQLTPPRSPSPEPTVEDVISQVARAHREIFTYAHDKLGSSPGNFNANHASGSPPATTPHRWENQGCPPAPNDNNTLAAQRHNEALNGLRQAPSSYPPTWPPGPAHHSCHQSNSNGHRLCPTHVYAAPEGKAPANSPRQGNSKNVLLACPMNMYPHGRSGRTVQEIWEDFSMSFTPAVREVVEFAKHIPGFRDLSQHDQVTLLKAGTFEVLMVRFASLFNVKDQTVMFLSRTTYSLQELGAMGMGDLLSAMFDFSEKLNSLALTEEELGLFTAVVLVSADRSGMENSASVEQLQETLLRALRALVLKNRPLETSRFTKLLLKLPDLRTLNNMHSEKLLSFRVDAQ
MT1-MMP act inh: MT1-MMP (human) activation inhibition; HT1080 RFP-PRO-GFP cells, GFP/RFP ratio fluorescence, overnight; percent of plate control window, DMSO zero; P50281; 0.061% of 360,000 active; GFP/RFP ratio change, % at 20 µM;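 active = GFP/RFP ratio change of at least 30% with cell ATP level not reduced by more than half and red fluorescence within 50% of control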
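Assay system – RFP-PRO-GFP reporter HT1080 cells · Compound dosing – single dose of 20 µM compound, 1% DMSO final · Incubation – overnight compound exposure at 37 °C · Measure – GFP/RFP fluorescence ratio · Benchmarks – DMSO wells and RFP-L50D-GFP cells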
NR2E3 ag-1: activates human NR2E3 receptor; 0.35% of 360,000 active; Q9Y5X4; inhibition of corepressor binding, % at 3.98 µM; CHO-S Gal4-NCOR/VP16-NR2E3 two-hybrid, luciferase;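 active = inhibition above the mean of all tested compounds plus 3 SD, cut at about 70% in these data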;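 also: 0% = DMSO with NR2E3 transfected cells and 100% = cells lacking NR2E3 construct; higher means lower luciferase signal from less NR2E3 corepressor binding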
PG9 binder: binds the HIV-1 gp120 antibody PG9; TR-FRET gp120-PG9 antibody binding; inhibition, % at 6.7 µM; 0.43% of 360,000 active; AID 624416; in the data active = inhibition above about 8.5%
SKN-1 block: C. elegans SKN-1 inhibition. C. elegans VP596 Pgst-4::GFP/RFP ratio, acrylamide-induced, 24 h. inhibition, % at 21.8 µM. 0.49% of 360,000 active. AID 624304;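 active = interference check ratio from 0.5 to 1.5 plus GFP to RFP signal ratio inhibition reaching or exceeding a fixed threshold, cut at about 30% in these data, passing the limit was not always enough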
NR2E3 ag-2: activates human photoreceptor nuclear receptor NR2E3; GST-NR2E3/biotin-RetCOR TR-FRET, 1536-well; inhibition of corepressor binding, % at 4.78 µM; 0.12% of 320,000 active;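 active = percent inhibition above the cutoff of mean plus 3 SD of all tested compounds, set per screening campaign, cut at about 20% in these data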;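 also: 0% = DMSO wells and 100% = biotin wells as full block of FRET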
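Material: NR2E3–RetCOR corepressor complex / Amount: 1.35 nM GST-NR2E3 / Medium: Tris pH 7.5 / Compound: single nominal compound dose of 4.8 µM / Incubation: 5 h at 4 °C / Technique: TR-FRET, Eu(K)-anti-GST donor, streptavidin-D2 acceptor, ex 340, em 617/671 nm / Read-out basis: percent loss of FRET ratio relative to control wells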
NR2E3 ag confirm-1: NR2E3 (human) agonism, confirmation; shares compounds with NR2E3 ag-2; cell-free NR2E3 corepressor release, TR-FRET, 5 h; activation (reported as inhibition), % at 3.98 µM; 39% of 360 active; AID 2379; in the data active = activation above about 20%
PPARg-NCOR2 ctr: PPARg-NCOR2 interaction agonism, NR2E3 counter-screen. shares compounds with NR2E3 ag-2. TR-FRET PPARg-NCOR2 coregulator interaction, biochemical. inhibition, % at 3.98 µM. 45% of 360 active. AID 504787; in the data active = inhibition above about 20%;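 also: 0% = DMSO vehicle and 100% = wells without protein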
NR2E3 ag confirm-2: confirmation of human NR2E3 agonists | shares compounds with NR2E3 ag-1 | CHO-S mammalian two-hybrid NR2E3-NCOR, luciferase luminescence | inhibition, % at 3.98 µM | 51% of 2,300 active | AID 624378;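 active = average inhibition above a cutoff equal to the mean inhibition of all tested compounds plus one SD, cut at about 70% in these data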;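 also: 0% = DMSO in NR2E3 cells and 100% = DMSO in cells lacking NR2E3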
GAL4-VP16 luc: reduces GAL4-VP16 reporter signal in NR2E3 counterscreen. inhibition, % at 3.98 µM. AID 624379. CHO-S GAL4-VP16 luciferase reporter, luminescence. 29% of 2,300 active. shares compounds with NR2E3 ag-1;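 active = mean inhibition above a cutoff equal to the average over all tested compounds plus one standard deviation, cut at about 70% in these data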;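 also: luciferase from a UAS reporter driven by GAL4-VP16 transactivation; 0% = DMSO with VP16-transfected cells and 100% = DMSO with cells lacking VP16; higher means less reporter light so more repression of VP16 activity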
The depositor's hits bear a star; nt = no result given. In the library only some 1.9% were active in any assay of this set; here they are far more common.

SMILES	Rev-erbA mod	MT1-MMP act inh	NR2E3 ag-1	PG9 binder	SKN-1 block	NR2E3 ag-2	NR2E3 ag confirm-1	PPARg-NCOR2 ctr	others
Cn1nc(-c2ccccn2)nc2c(=O)n(C)c(=O)nc1-2	-28	-25	107*	-4	-11	41*	33*	57*	NR2E3 ag confirm-2=63;GAL4-VP16 luc=64
COc1ccc(CNCC(O)COc2cccc3c2OC(C)(C)C3)cc1 (stereo not given)	-3	-2	51	-1	5	3	nt	nt	NR2E3 ag confirm-2=46;GAL4-VP16 luc=61
CCOC(=O)c1c(NC(=O)c2ccc(S(=O)(=O)N3CCOCC3)cc2)sc2c1CCN(C)C2	-4	-8	-3	3	10	-2	nt	nt
COc1ccc(CCN2C(=O)C(O)=C(C(=O)c3ccco3)C2c2cccs2)cc1OC (stereo not given)	2	0	9	4	1	24*	18	14
CCc1c(C(=O)Nc2ccccc2)c(C)[nH]c(=S)c1C#N	-4	5	-4	0	2	30*	2	-3
CCCCNC(=O)C[C@H]1C(=O)N(CCCOC)C2=CCCCC[C@]21C(=O)OC	1	nt	nt	nt	nt	nt	nt	nt
CCCOc1cccc(C2C(C(=O)c3ccc(C)o3)=C(O)C(=O)N2CCN2CCOCC2)c1 (stereo not given)	2	-6	-6	4	10	5	nt	nt
COc1ccccc1Nc1nc2ccc(C)cc2cc1C#N	8	-22	-6	1	-30	2	nt	nt
COCCN1C(=O)C(O)=C(C(=O)c2ccco2)C1c1cccc(Oc2ccccc2)c1 (stereo not given)	2	-7	-18	2	5	23*	6	28*
CC(OC(=O)CCC(=O)c1ccc(Cl)s1)C(=O)NC1(C#N)CCCCC1 (stereo not given)	4	-1	-22	3	-8	24*	-9	-3
O=Cc1ccc(O)c2ncccc12	nt	1	69	nt	3	nt	nt	nt	NR2E3 ag confirm-2=-6;GAL4-VP16 luc=-1
C(=Nc1ccccc1)c1ccc[nH]1	0	-4	-14	0	18	nt	nt	nt
Cn1c(=O)c(=O)n(C)c2cc(S(=O)(=O)N3CCN(c4ccccc4Cl)CC3)ccc21	12	nt	nt	nt	nt	nt	nt	nt
C=C(C(=O)c1ccccc1)C(C)C(=C)C(=O)c1ccccc1	3	-14	69	0	3	3	nt	nt	NR2E3 ag confirm-2=79*;GAL4-VP16 luc=27
COC(=O)CCCCC1SCC2NC(=O)NC21O (stereo not given)	nt	5	-22	0	1	76*	80*	80*
O=C(C=Cc1ccc(OCc2ccccc2)cc1)c1c(F)cccc1F	-8	nt	nt	1	nt	nt	nt	nt
CCCn1c(C)cs/c1=N\C(=S)Nc1ccccc1	17	5	1	0	5	26*	17	14
COC(=O)c1c(NC(=O)c2ccccc2)sc(C(N)=O)c1C	17	-2	-12	1	25	2	nt	nt
Cc1ccccc1Nc1cc2ccccc2c(=O)[nH]1	nt	-24	13	nt	2	25*	16	10
COc1ccc(Cn2c(-c3ccc(OC)cc3)nc3c(c(=O)c4ccccc4n3C)c2=O)cc1	nt	nt	nt	nt	nt	41*	29*	20*
CCC(=O)c1ccc(OCC(O)Cn2c(C)nc3ccccc32)cc1 (stereo not given)	1	-3	51	3	-5	2	nt	nt	NR2E3 ag confirm-2=54;GAL4-VP16 luc=38
CCc1cc2c(=O)n(-c3ccccc3)c(=S)[nH]c2s1	-3	nt	-5	2	-10	23*	1	-2
NC(=S)NN=Cc1nccc2c(C(F)(F)F)cccc12	-11	19	65	-3	1	nt	nt	nt	NR2E3 ag confirm-2=-10;GAL4-VP16 luc=21
CCCCC1=CC2=C(c3ccco3)C(=O)C(C)(OC(=O)c3ccc(OC)cc3)C(=O)C2=CN1c1ccccc1 (stereo not given)	nt	nt	-46	nt	-8	34*	-6	-3
COC(=O)Cn1c(=O)c(=O)n(CC(=O)OC)c2ccccc21	-6	1	-7	-3	-16	0	nt	nt
SMILES	Rev-erbA mod	MT1-MMP act inh	NR2E3 ag-1	PG9 binder	SKN-1 block	NR2E3 ag-2	NR2E3 ag confirm-1	PPARg-NCOR2 ctr	others
COC(=O)CCCC[C@H]1SC[C@H]2NC(=O)N[C@]21O	nt	nt	nt	nt	nt	63*	61*	47*
Cc1cc(=O)n(C2CCS(=O)(=O)C2)[nH]1 (stereo not given)	-5	6	-10	-3	12	33*	-5	-4
O=C1NC(=O)/C(=C/c2ccccc2OCc2ccccc2)S1	-9	-8	51	0	13	4	nt	nt	NR2E3 ag confirm-2=57;GAL4-VP16 luc=45
Cc1nn(Cc2cccc(F)c2)c(C)c1NC(=O)c1ccc(COc2ccccc2Cl)cc1	0	-18	79*	-1	8	-2	nt	nt	NR2E3 ag confirm-2=94*;GAL4-VP16 luc=40
O=C(CSc1nc2ccc(Cl)cc2[nH]1)Nc1ccc2c(c1)CCC2	4	1	-18	-2	6	32*	-6	-5
CS(=O)(=O)N1C[C@]2(c3ccccc3)CC1Cc1ccccc12	5	nt	nt	nt	nt	nt	nt	nt
O=C(CSc1cccc[n+]1[O-])CSc1cccc[n+]1[O-]	0	8	69	-3	-12	0	nt	nt	NR2E3 ag confirm-2=-4;GAL4-VP16 luc=-8
COc1cccc2c(=S)c(CCC(C)=O)c(C)[nH]c12	1	1	-2	-2	17	21*	6	-2
Cc1cc(C2C(C#N)=C(N)SC(N)=C2C#N)c(C)s1	nt	-140	7	nt	-19	24*	11	38*
O=C(Cc1ccccc1)NNc1ccc2ccccc2c1	3	-2	50	-1	-6	-2	nt	nt	NR2E3 ag confirm-2=53;GAL4-VP16 luc=5
O=c1[nH]c(=O)n(C2OC(CO)C(O)C2O)cc1F (stereo not given)	nt	7	49	nt	-9	nt	nt	nt	NR2E3 ag confirm-2=17;GAL4-VP16 luc=6
O=C(NCc1ccccc1)C(c1ccc(C(F)(F)F)cc1)n1c(=O)c(-c2cc3ccccc3[nH]2)nc2ccccc21 (stereo not given)	11	-9	nt	0	-8	nt	nt	nt
